ChEMBL document CHEMBL1151788, “Synthesis and biological activity of 1-methyl-tryptophan-tirapazamine hybrids as hypoxia-targeting indoleamine 2,3-dioxygenase inhibitors” (Bioorg Med Chem, 2008)
The source made the active and inactive calls. The calls are words filed in the database; no cut-off is given here.

Tests used:
[1] = molecular target: Indoleamine 2,3-dioxygenase 1 (Homo sapiens, UniProt P14902); assay: Inhibition of indoleamine 2,3-dioxygenase in aerobic condition
[2] = Cytotoxicity against mouse EMT6/KU cells in hypoxic condition for 5 hrs measured after 7 to 10 days; format: functional, cell-based
How it was run: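 Drug medium (DMSO stock diluted in medium) was added and the cells were held 5 h at 37 °C in a hypoxic chamber flushed with 5% CO2/95% N2. After drug removal, colonies grew 7–10 days, then were methanol-fixed, Giemsa-stained and counted for surviving fraction.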

[3] = Hypoxic cytotoxicity ratio of IC50 for mouse EMT6/KU cells in aerobic condition to IC50 for mouse EMT6/KU cells in hypoxic condition; format: functional
How it was run: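 IC50 values came from clonogenic survival of EMT6/KU cells after 5 h drug exposure at 37 °C, either aerobic (CO2 incubator) or hypoxic (5% CO2/95% N2 chamber), with Giemsa-stained colonies counted after 7–10 days. The ratio is IC50(aerobic)/IC50(hypoxic).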

[4] = Cytotoxicity against mouse EMT6/KU cells in aerobic condition for 5 hrs measured after 7 to 10 days; format: functional, cell-based
How it was run: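 Late-log cells were plated at 10^3, 5×10^2 or 2×10^2 per dish and grown 24 h. Drug in DMSO diluted in medium was then given in a CO2 incubator at 37 °C for 5 h. After washout, colonies grew 7–10 days and were methanol-fixed, Giemsa-stained and counted.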

Row | Compound | Activity [1] | IC50 [2] [µM] | Ratio IC50 [3] | IC50 [4] [µM] | Ki [1] [µM]
1 | O=C(NCCCCCNc1n[n+]([O-])c2ccccc2[n+]1[O-])C(F)(F)F | inactive |  |  |  | 
2 | Nc1n[n+]([O-])c2ccccc2[n+]1[O-] [TIRAPAZAMINE] | inactive | 12 | 3.2 | 38 | 
3 | Cn1cc(C[C@H](NC(=O)OC(C)(C)C)C(=O)NCCCCCNc2n[n+]([O-])c3ccccc3[n+]2[O-])c2ccccc21 |  | 7.1 | 4.9 | 35 | 197
4 | O=C(NCCCCCNc1nc2ccccc2[n+]([O-])n1)C(F)(F)F | inactive |  |  |  | 
5 | Cn1cc(C[C@H](NC(=O)OC(C)(C)C)C(=O)NCCCCCNc2nc3ccccc3[n+]([O-])n2)c2ccccc21 |  | 33 | 1.3 | 42 | 76.3
6 | Nc1nc2ccccc2[n+]([O-])n1 | inactive | > 40 |  | > 80 | 
7 | O=C(NCCCCNc1n[n+]([O-])c2ccccc2[n+]1[O-])C(F)(F)F | inactive |  |  |  | 
8 | Cn1cc(C[C@H](NC(=O)OC(C)(C)C)C(=O)NCCCCNc2n[n+]([O-])c3ccccc3[n+]2[O-])c2ccccc21 |  | 8 | >5 | > 40 | 367
9 | Cn1cc(C[C@H](NC(=O)OC(C)(C)C)C(=O)NCCCCNc2nc3ccccc3[n+]([O-])n2)c2ccccc21 |  | 33 | 1.1 | 36 | 87.1
10 | Cn1cc(C[C@H](NC(=O)OC(C)(C)C)C(=O)O)c2ccccc21 | inactive |  |  |  | 
11 | O=C(NCCCCNc1nc2ccccc2[n+]([O-])n1)C(F)(F)F | inactive |  |  |  | 
